Test results as given in PMC3080100 (Chemical biology & drug design, 2011).
* marks the point of attachment. FITC = O=C1OC2(c3ccc(O)cc3Oc3cc(O)ccc32)c2ccc(NC(=S)*)cc21

Tests used:
Type in all cases: cell-based, mouse
EpH4 cells [1] = assay: Apoptosis scored as caspase-3 positive cells; settings: mean ± SEM; for percentage of cells containing caspase-3 (apoptosis): 2 mM peptide; for percent apoptosis (caspase-3 positive cells): 200 μM peptide, 16 hours at 37°C
Outline: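 EpH4 monolayers were exposed for 16 h to test compound over a dose range and fixed in 2% PFA (15 min RT). Then 0.5% Triton X-100 for 5 min and 2% BSA for 1 h. Primary: rabbit anti-cleaved caspase-3 (1:100), ± rat anti-ZO-1 (1:50), 1 h. Secondary: Cy3/FITC (1:150), 45 min. Percent positive cells scored; mean ± SEM, n=3-6 wells; unpaired t-test versus untreated.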

claudin-4 = assay: Claudin-4 localization by immunofluorescence; settings: EpH4 cells; for claudin-4 localization: 16 hours; for claudin-4 localization, time course: 400 μM, 16 hours at 4°C
claudin-3 = assay: Claudin-3 localization by immunofluorescence; settings: EpH4 cells, 16 hours, co-stained with ZO-1
Outline: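 EpH4 monolayers were exposed to peptide for 16 h, then fixed in 2% paraformaldehyde for 15 min at room temperature. Permeabilised with 0.5% Triton X-100 and blocked 1 h in 2% BSA. Stained 1 h with rabbit anti-claudin-3 (1:200) and rat anti-ZO-1 (1:50), then 45 min with fluorophore-conjugated donkey secondaries (1:150). Nuclei counterstained with DAPI; confocal z-stacks imaged.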

caspase-8 [2] = assay: Active caspase-8, live-cell fluorescent indicator; settings: EpH4 cells, 16 hours of peptide, indicator added during the last hour
Outline: (§1)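 EpH4 cells were grown 4-5 days on 8-well chamber slides to form tight junctions, then exposed to test compound or control peptide for 8, 16 or 24 h (DMSO <0.5% final). For the last 1 h, growth medium held 1X FLICA probe (sulforhodamine-DEVD-fmk for caspase-3/7; carboxyfluorescein-LETD-fmk for caspase-8). Optional 1 μM Hoechst 33342, 5 min 37°C; HBSS wash; 2% PFA, 15 min RT. Mean ± SEM, n=3-6.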

EpH4 cells [3] = assay: TUNEL staining
Outline: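 EpH4 cells on chamber slides were exposed to 350 μM test compound or control peptide for 8, 16 or 24 h. Fixed in 2% PFA and permeabilised in 1% sodium citrate with 0.1% Triton X-100. TUNEL staining used a TMR-red in situ cell death kit per manufacturer. Mean ± SEM, n=3-6.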

caspase-3 = assay: Active caspase-3; settings: EpH4 cells
Outline: as §1

EpH4 cells [4] = assay: Live-cell binding/localization of FITC-labeled peptide at 4°C, EpH4; settings: 400 μM, 1 hour at 4°C; for localization/binding of FITC-peptide at the plasma membrane: live imaging; for fluorescence intensity of FITC: washed in ice cold PBS, background subtracted, mean ± SEM, n=3 separate cultures, p=0.007
Outline: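 EpH4 cells were incubated 1 h at 4°C with 400 μM FITC-labelled test compound. Washed in ice-cold PBS and imaged live, without fixation. FITC intensity was measured after background subtraction. Mean ± SEM, n=3 separate cultures.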

3T3L1 cells [5] = assay: Active caspase-3 and -7, live-cell fluorescent indicator, 3T3L1 fibroblasts; settings: 3T3L1 fibroblast cells, 400 μM, 1 hour at 4°C then up to 4 hours at 37°C
Outline: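 Live imaging of EpH4 or 3T3L1 cells (3T3L1 in DMEM/F12 with 10% bovine calf serum, split 1:8 every 2-3 days). Cells received 400 μM FITC-labelled test compound for 1 h at 4°C. Active caspase-3/7 indicator was then applied for 1 h at 4°C (time 0), or after 30 min, 2 h or 4 h at 37°C. PBS wash, then fluorescence imaging.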

caspase-8 [6] = assay: Active caspase-8 by antibody, time course after warming from 4°C to 37°C; settings: EpH4 cells, 400 μM, 16 hours at 4°C, then 4 hr at 37°C
Outline: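 EpH4 cells grown 4–5 days on glass chamber slides to form tight junctions, in DMEM with 5% FBS and 10 mM Hepes. Exposed to 400 μM FITC-labelled D-form test peptide for 16 h at 4°C (final DMSO <0.5%). Then fixed (time 0) or moved to 37°C for 30 min, 2 h or 4 h. Fixed in 2% paraformaldehyde, permeabilised, BSA-blocked, immunostained for claudin-4 and active caspase-8, then imaged.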

3T3L1 cells [7] = assay: Live-cell binding/localization of FITC-labeled peptide at 4°C, 3T3L1; settings: 3T3L1 fibroblast cells, 400 μM, 1 hour at 4°C, live imaging
Outline: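 3T3L1 fibroblasts grown in DMEM/F12 with 10% bovine calf serum and plated on glass chamber slides. Given 400 μM FITC-linked D-form test peptide for 1 h at 4°C. Then either 1 h with live caspase-3/7 FLICA indicator at 4°C (time 0), or 30 min, 2 h or 4 h at 37°C before 1 h with indicator. Washed in cold PBS and imaged live without fixation.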

Ac-C-DFYNP-C-OH (disulfide) [peptide 2] was tested. Which “percentage of cells containing caspase-3 (apoptosis)” value (from here on “percentage”) (EpH4 cells [1]; 16 hours, n=3-6) did it give?
Its value is 9.22 ± 0.65%.

How did the “percent apoptosis (caspase-3 positive cells)” value (EpH4 cells [1]; n=3-6) turn out when “Ac-C-DFYNP-C-amide (disulfide) [disulfide-bridged D-peptide]” was run?
The value was 16.46 ± 0.51%.

And the “percentage” value (EpH4 cells [1]; 16 hours, n=3-6, listed as D-peptide)?
The value was 100%.

How did the “percentage” value (EpH4 cells [1]; 16 hours, n=3-6) turn out when “Ac-C-DFYNP-C-amide (disulfide) [peptide 3]” was run?
Its value is 7.96 ± 0.75%.

What about the “percentage” value (EpH4 cells [1]; 16 hours, n=3-6, listed as L-peptide) of the same substance?
The value was “about 7%”.

What does the source list for Ac-DFYNP-amide [linear D-peptide]?
claudin-4 localization (claudin-4; linear D-peptide, co-stained with ZO-1): mis-localized; percent apoptosis (caspase-3 positive cells) (EpH4 cells [1]; n=3-6): 12.27±0.72%; claudin-3 localization (claudin-3; linear D-peptide): mis-localization away from tight junctions

Which claudin-4 localization (claudin-4; 400 μM peptide, anti-claudin-4) does the source give for Ac-DGYNP-amide [D(G)YNP] here?
The claudin-4 localization was “not affected”.

What about the “percent apoptosis (caspase-3 positive cells)” value (EpH4 cells [1]; n=3-6) of the same substance?
The value was 1.46±0.53%.

What about the “percentage” value (EpH4 cells [1]; 16 hours, n=3-6) of the same substance?
Its value is 1.34±0.21%.

What about the claudin-3 localization (claudin-3; 400 μM peptide) of the same substance?
Its claudin-3 localization is “remained restricted to the tight junctions”.

Which claudin-4 localization (claudin-4; 350 μM peptide, anti-claudin-4) does the source give for LYQY [reference compound] here?
Its claudin-4 localization is “no effect”.

Which results are given for “NH2-C-DFYNP-C-OH (disulfide) [peptide 1]”?
claudin-4 localization (claudin-4; 400 μM peptide, anti-claudin-4): mis-localization; percentage of cells containing caspase-3 (apoptosis) (EpH4 cells [1]; 16 hours, n=3-6): 7.17 ± 1.24%; cells with activated caspase-8 compared to control (caspase-8 [2]): significant number of cells; TUNEL staining compared to control peptide treated cells (EpH4 cells [3]; 350 μM, 8, 16 or 24 hours): significantly increased; time of peak TUNEL staining (EpH4 cells [3]; 350 μM, tested at 8, 16 or 24 hours): ~16 h; cells with activated caspase-3 compared to control (caspase-3; 16 hours of peptide, indicator added during the last hour): significant number of cells

Which “claudin-4 localization, time course” value (claudin-4; then 30 min at 37°C) does the source give for {FITC}-DFYNP-NH2 here?
Its value is “significant amount of claudin-4 mis-localization”.

What about the “claudin-4 localization, time course” value (claudin-4; then 4 hr at 37°C) of the same substance?
Its value is “significant claudin-4 mis-localization”.

What about the claudin-4 localization (claudin-4; 800 μM peptide) of the same substance?
The claudin-4 localization was “mis-localization of claudin-4 away from tight junctions”.

And the “localization/binding of FITC-peptide at the plasma membrane” value (“localization/binding of FITC-peptide” for short) (EpH4 cells [4])?
The value was “localizes to the plasma membrane at the sites of cell junctions”.

What about the “fluorescence intensity of FITC” value (EpH4 cells [4]) of the same substance?
The value was 82.71±5.80.

What about the “caspase-3 and/or -7 activation, live cells” value (3T3L1 cells [5]) of the same substance?
Its value is “no caspase activation”.

What about the “caspase-8 activation, time course” value (caspase-8 [6]) of the same substance?
Its value is “significant caspase-8 activation”.

And the “percent apoptosis (caspase-3 activation)” value (EpH4 cells [1]; 800 μM peptide, 16 hours, n=3-6)?
Its value is 10.58±0.83%.

What about the “caspase-3 and/or -7 activation, live cells” value (caspase-3; 400 μM, 1 hour at 4°C then 4 hours at 37°C) of the same substance?
The value was “significantly increased”.

And the “localization/binding of FITC-peptide” value (3T3L1 cells [7])?
The value was “does not, however, appear to bind to the plasma membranes”.

How did the “localization/binding of FITC-peptide” value (EpH4 cells [4]) turn out when {FITC}-DGYNP-NH2 [FITC-D(G)YNP] was run?
Its value is “binds poorly”.

And the “fluorescence intensity of FITC” value (EpH4 cells [4])?
The value was 18.38±9.26.
